Several values for one entry are separate records, joined by “and”; a condition that tells them apart may be missing. Equal values may be shown once. Entries after “also recorded” stand apart in the source; their conditions may differ. Read-outs that look alike come from different tables or passages of the source.
Legend:
[1] = cited from earlier work
[2] = cited from earlier work; remark: listed apart in the source
[3] = format: in vivo, human; settings: for half-life: both, human, plasma, oral, 150 mg, Mean half-life
Procedure, shortened: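 Severe renal impairment (eGFR ≤29 mL/min/1.73 m2) versus matched normal-function subjects (eGFR ≥80), n = 8 each. Oral 150 mg test compound capsule daily, fed, for 7 days; Day 7 dose given after ≥10-h fast plus standard breakfast. Plasma drawn pre-dose Days 5–6 and on Day 7 at 0–72 h; LC-MS/MS. Noncompartmental Cmin, Cmax and AUC24 taken on log scale. Linear mixed-effects model gave LS means and 90 % CI of group difference.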

[4] = cited from earlier work; remark: listed apart in the source
[5] = Safety and tolerability, Study 2; format: in vivo, human
Procedure, shortened: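 Non-HCV-infected adults (18–70 y). Severe renal impairment group had MDRD eGFR ≤29 mL/min/1.73 m2 and no dialysis. Controls had eGFR ≥80 and were matched for sex, race, age and BMI. All took 150 mg test compound orally daily, fed, for 7 days. Subject-reported AEs recorded; hematology/biochemistry on Days 1, 3, 5, 7 and 8; urinalysis and ECG on Days 1 and 7.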

[6] = system: HCV genotype 1; settings: COSMOS; simeprevir plus sofosbuvir with or without ribavirin; cited from earlier work
[7] = Safety evaluation, Study 1; format: in vivo, human
Procedure, shortened: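 Six healthy male nonsmokers (18–55 y) given one oral 200-mg dose of radiolabelled test compound in polyethylene glycol 400, fed. Safety covered subject-reported AEs, hematology, biochemistry, coagulation, urinalysis and electrocardiogram. Descriptive statistics only.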

[8] = preclinical studies; cited from earlier work
[9] = 14C-simeprevir mass balance study; format: in vivo, human; settings: as summarised in Discussion
Procedure, shortened: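 Healthy adult males (18–55 y, BMI 18.0–30.0 kg/m2, nonsmokers). Single oral 200-mg dose of 14C-labelled plus unlabelled test compound in polyethylene glycol 400, fed, 1.85 MBq total. Urine pooled at 0–8, 8–16, 16–24, 24–36 and 36–48 h, then every 24 h. Every stool collected until ≥Day 8, <2 % of dose excreted per 24 h, and ≥7 stools. Radioactivity read by […] and expressed as % of dose; six subjects.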

[10] = system: HCV genotype 1; settings: treatment-naïve patients, simeprevir plus ribavirin and pegylated interferon, cited from earlier work
[11] = system: plasma proteins; assay: Unbound simeprevir in plasma; format: in vitro ADME, human
Procedure, shortened: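 Subjects with severe renal impairment or matched normal renal function, given 150 mg test compound orally daily for 7 days. Blood drawn pre-dose and 4 h post-dose. Unbound concentration measured by dialysis, then liquid scintillation counting of spiked tritiated test compound. Mean and SD reported per time point, plus fraction unbound.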

[12] = 14C-daclatasvir excretion study
[13] = moderate to severe renal impairment vs healthy, single 400-mg dose
[14] = renal impairment group, treatment phase
[15] = subject with rhabdomyolysis (also on high-dose fenofibrate), Day 9
[16] = whole study period, six healthy subjects

For `COC(=O)N[C@H](C(=O)N1CCC[C@H]1c1nc(-c2ccc(-c3ccc(-c4c[nH]c([C@@H]5CCCN5C(=O)[C@@H](NC(=O)OC)C(C)C)n4)cc3)cc2)c[nH]1)C(C)C` [daclatasvir], the “Increase in AUCinf” value ([1]; ESRD) is given as roughly 51%, the “Increase in AUCinf” value ([1]; moderate renal impairment) is given as “approximately 18%” and the “Increase in AUCinf” value ([1]; severe renal impairment) is given as roughly 39%. For the same molecule, the “Recovery from the feces” value [2, 12] was 88%, the “Total radioactivity dose eliminated in urine” value [2, 12] was 6.6% and the Renal excretion [2] was less than 10%.

In the case of `NC(=O)c1ncn([C@@H]2O[C@H](CO)[C@@H](O)[C@H]2O)n1` [ribavirin], the “Decrease in apparent clearance” value [1, 13] is given as 50–75%, the “Increase in AUC” value [1, 13] is given as “two- to three-fold increase” and the “Radioactivity excreted in the urine” value ([2]; 600-mg 14C-ribavirin dose) is given as 61%.

In the case of `COc1ccc2c(O[C@@H]3C[C@H]4C(=O)N[C@]5(C(=O)NS(=O)(=O)C6CC6)C[C@H]5/C=C\CCCCN(C)C(=O)[C@@H]4C3)cc(-c3nc(C(C)C)cs3)nc2c1C` [simeprevir], the “AUC24h higher in severe renal impairment compared with healthy subjects” value ([3]; based on LS mean ratio, Day 7) is reported as 62%, the “Cmax higher in severe renal impairment compared with healthy subjects” value ([3]; based on LS mean ratio, Day 7) is reported as 34% and the half-life ([3]; healthy subjects) is reported as 16.7 h. The half-life ([3]; subjects with severe renal impairment) was 24 h, the half-life ([4]; HCV-infected subjects with normal renal function) was 41 h and the “AUC (range of concentrations observed in phase III studies)” value ([4]; HCV-infected subjects without renal impairment) was 4848–449,185 ng·h/mL. For the same molecule, the “Concentrations in subjects with HCV infection compared with non-HCV-infected subjects” value [4] was “two- to three-fold higher”, the “Deaths or AEs resulting in permanent premature discontinuation of simeprevir” value ([5]; Study 2) was “No deaths or AEs resulting in permanent premature discontinuation of simeprevir occurred” and the “Severity of most AEs” value ([5]; Study 2, both groups) was “grade I or II; also recorded: grade 1 or 2”. The “Subjects with at least one AE” value ([5]; control group, treatment phase) was 12.5%, the “Subjects with at least one AE” value ([5]; control group, whole study period) was 37.5% and the Severity of rhabdomyolysis ([5]; one subject of renal impairment group, also receiving fenofibrate) was “grade 3”. For the same molecule, the “Subjects with at least one AE” value [5, 14] was 50%, the Subjects with hyperbilirubinemia [5, 14] was 12.5% and the Subjects with hypertension [5, 14] was 12.5%. The “Subjects with increased blood alkaline phosphatase” value [5, 14] was 12.5%, the Subjects with myalgia [5, 14] was 12.5% and the Subjects with rhabdomyolysis [5, 14] was 12.5%. The “Subjects with at least one AE” value ([5]; renal impairment group, whole study period) was 50%, the “Relatedness of rhabdomyolysis and myalgia (investigator)” value ([5]; same subject, also taking high-dose fenofibrate) was “probably related to simeprevir” and the Creatine kinase level [5, 15] was 96.76 μkat/L. For the same molecule, the “Creatine kinase muscle brain fraction levels” value [5, 15] was 20.84 µg/L and 19.45 µg/L, the Myoglobin levels [5, 15] was 1200 µg/L and 1475 µg/L and 1476 µg/L and the SVR rates [6] was 92–94%. For the same molecule, the “Deaths or AEs resulting in permanent premature discontinuation” value ([7]; Study 1) was “No deaths or AEs resulting in permanent premature discontinuation from the study occurred”, the “Dry mouth, subjects” value [7, 16] was “one subject” and the “Increased ALT and AST levels, subjects” value [7, 16] was “two subjects”. The “Prolonged aPTT, subjects” value [7, 16] was “two subjects”, the “Subjects with at least one AE” value ([7]; whole study period, six healthy subjects, single 200-mg dose) was “five subjects” and the Tissue distribution [8] was “predominately distributed to the liver and intestines with low distribution (similar or less than plasma) to the kidneys”. The “14C-simeprevir excreted in the urine” value [9] was less than 2%, the SVR rate ([10]; QUEST-1) was 80% and the SVR rate ([10]; QUEST-2) was 81%. For the same molecule, the “Mean unbound plasma concentration” value ([11]; matched healthy subjects, 4 h post-dose, SD 0.2574) was 0.2714, the “Mean unbound plasma concentration” value ([11]; matched healthy subjects, pre-dose, SD 0.1567) was 0.1142 and the “Mean unbound plasma concentration” value ([11]; subjects with renal impairment, 4 h post-dose) was 0.4216 (SD 0.3319). The “Mean unbound plasma concentration” value ([11]; subjects with renal impairment, pre-dose) was 0.2892 (SD 0.4411).

For `CC(C)OC(=O)[C@H](C)N[P@](=O)(OC[C@H]1O[C@@H](n2ccc(=O)[nH]c2=O)[C@](C)(F)[C@@H]1O)Oc1ccccc1` [sofosbuvir], the “Increase in AUCinf” value ([1]; mild renal impairment vs normal renal function, single 400-mg dose) is given as 61%, the “Increase in AUCinf” value ([1]; moderate renal impairment vs normal renal function, single 400-mg dose) is given as 107% and the “Increase in AUCinf” value ([1]; severe renal impairment vs normal renal function, single 400-mg dose) is given as 171%. For the same molecule, the “14C-sofosbuvir recovered from the urine” value ([2]; 400-mg 14C-sofosbuvir dose) was 80%.

Source: paper PMC4561054 (Drugs in R&D, 2015)
